Only some compounds are listed: those with a hit (about 2.1% of all), similar ones and a draw of the others.
CHRM1 antagonist: antagonists of human M1 muscarinic receptor | inhibition, % at 3 µM | AID 588852 | hit rate 1.3% among 360,000 | CHO-K1 hM1, Fluo-8 calcium fluorescence, ACh EC80 antagonist | P11229;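 active = percent inhibition above its own plate's cutoff, namely the mean of that plate's compound wells plus 3 SD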;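 also: peak over basal fluorescence ratio during 140 s after agonist addition; 0% = ACh EC80 plus DMSO and 100% = DMSO alone without agonist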
M1 PAM: potentiates human M1 receptor response to acetylcholine; P11229; CHO-K1 hM1, Fluo-8 calcium fluorescence, ACh EC20; 0% = ACh EC20, 100% = maximal ACh; activation, % at 3 µM; hit rate 0.088% among 360,000; in the data active = activation above about 19%, passing the limit was not always enough
CHRM1 agonist: human M1 muscarinic receptor agonism. P11229. CHO-K1 hM1, Fluo-8 calcium fluorescence, agonist mode; 0% DMSO, 100% acetylcholine EC100. activation, % at 3 µM. hit rate 0.33% among 360,000. AID 588814;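 active = activation above the run's mean compound activation plus 3 SD, cut at about 16% in these data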;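 also: peak over basal fluorescence ratio within a 140 s kinetic read after compound addition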
M5 PAM: positive allosteric modulators of human muscarinic M5 receptor | CHO-K1 hM5, Fluo-8 calcium, ACh EC20 PAM; 0% = ACh EC20, 100% = ACh EC100 | P08912 | activation, % at 3 µM | hit rate 0.3% among 360,000 | AID 624038;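 active = activation above the run cutoff, the mean activation of all test compounds plus 3 SD, cut at about 18% in these data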
Target sequence (P08912 whole entry, looked up): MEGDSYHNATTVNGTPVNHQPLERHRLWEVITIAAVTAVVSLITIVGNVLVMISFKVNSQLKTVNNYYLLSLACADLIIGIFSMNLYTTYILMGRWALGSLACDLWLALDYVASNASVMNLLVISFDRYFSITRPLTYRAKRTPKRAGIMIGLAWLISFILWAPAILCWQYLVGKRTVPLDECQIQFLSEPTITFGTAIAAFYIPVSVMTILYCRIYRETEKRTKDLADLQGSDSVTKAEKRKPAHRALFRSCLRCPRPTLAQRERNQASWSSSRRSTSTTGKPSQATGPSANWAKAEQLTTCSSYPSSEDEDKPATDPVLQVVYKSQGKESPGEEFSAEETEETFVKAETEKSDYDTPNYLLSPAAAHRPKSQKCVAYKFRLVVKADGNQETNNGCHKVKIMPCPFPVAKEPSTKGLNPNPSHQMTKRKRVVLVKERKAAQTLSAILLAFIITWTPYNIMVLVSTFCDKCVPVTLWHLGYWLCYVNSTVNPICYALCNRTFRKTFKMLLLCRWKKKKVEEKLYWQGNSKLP
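Probe or stimulus: acetylcholine, EC20 level; Assay system: human M5 receptor in CHO-K1 cells; Schedule: compound preincubation 140 s before EC20 acetylcholine addition; Technique: intracellular calcium via Fluo-8 fluorescence; Dosing: single-point, 3 µM nominal; Read-out basis: percent activation from peak-over-basal fluorescence ratio, scaled EC20-to-EC100 acetylcholine; Repeats: one well per compound, no replicates.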
M5 antag: blocks acetylcholine activation of human M5 receptor; hit rate 0.59% among 360,000; CHO-hM5 cells, Fluo-8 calcium fluorescence, ACh EC80; AID 624040; inhibition, % at 3 µM;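 active = inhibition above a per-plate cutoff, the mean of that plate's test compounds plus 3 SD, cut at about 27% in these data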;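 also: 0% = acetylcholine EC80 with DMSO and 100% = DMSO without agonist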
CHRM5 agonist: agonists of human muscarinic M5 receptor (CHRM5) | hit rate 0.19% among 360,000 | activation, % at 3 µM | CHO-K1 hM5 cells, Fluo-8 calcium fluorescence; 0% DMSO wells, 100% maximal acetylcholine response | AID 624037 | P08912;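 active = activation above the run's mean over test compounds plus 3 SD, cut at about 23% in these data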;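 also: signal is peak over basal fluorescence ratio across the kinetic read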
Numbers without * were called inactive.

SMILES	CHRM1 antagonist	M1 PAM	CHRM1 agonist	M5 PAM	M5 antag	CHRM5 agonist
CC1(c2ccc([N+](=O)[O-])cc2)NC(=O)N(CC(=O)Nc2cccnc2Cl)C1=O (configuration not stated)	-5.8	9.2	22.5*	2.2	5.8	22.1
COc1ccc(CNC(=O)COc2cc3c(c4oc(=O)cc(C)c24)CCC(C)(C)O3)cc1	-1.3	-2.9	-5.7	-3.7	0.4	-2.1
CCOC(=O)C1(CCc2ccccc2)CCN(Cc2cnc(N(C)C)s2)CC1	20.3	-6.4	-3.0	-22.0	9.7	-7.4
COc1cc(/C=N/NC(=S)NC2CC3CC2C2C=CCC32)ccc1O (configuration not stated)	-2.3	2.1	-4.0	2.6	0.3	2.8
COc1ccc2[nH]cc(CCNC(=O)C3CC(=O)N(c4ccc(Cl)cc4)C3)c2c1 (configuration not stated)	-10.6	10.6	-3.7	-3.0	18.9	-2.5
COCCNC(=O)CN(C(=O)c1ccc(N2CCCC2)nc1)c1ccc(F)c(Cl)c1	-20.6	20.6	1.2	22.0*	-9.7	7.2
C=CCn1c(COc2ccccc2F)nnc1SCC(=O)Nc1cc(C)on1	-9.2	13.4	-6.0	-2.7	5.3	-0.2
Cc1ccc(N(C(=O)CS(=O)CC(=O)Nc2ccc(F)cc2)C(C(=O)NC2CCCCC2)c2ccco2)cc1 (configuration not stated)	-9.6	10.0	-4.3	2.0	-2.2	-2.4
COc1cccc(OCC(O)CN2CCC(CN3C(=O)c4cccc5cccc(c45)C3=O)CC2)c1 (configuration not stated)	-3.2	-19.4	-12.3	-7.7	3.5	-7.7
Cc1ccc(NC(=O)[C@H](Cc2c[nH]c3ccccc23)NC(=O)[C@@H]2Cc3ccccc3CN2)c(C)c1	-1.3	-0.1	7.4	-1.7	4.7	7.5
Fc1ccccc1-c1nc(NCC2CC2)nc2ccsc12	1.6	-6.2	-8.9	-5.5	2.9	-2.7
O=C(CN1CCN(C(c2ccccc2)c2ccccc2)CC1)NCc1ccccc1	6.3	-22.2	-13.9	-11.5	7.7	-6.9
CN1CCN(NC(=O)c2ccc(Cl)cc2Cl)CC1	-20.1	12.3	-9.5	-3.9	4.7	-3.0
CCc1ccc(NC(=O)CCCN2C(=O)C3CC=CCC3C2=O)cc1 (configuration not stated)	-9.7	5.7	-2.1	-8.5	29.0*	-8.0
CCOC(=O)C1CCCN(C(=O)c2cc(Cl)ccc2Cl)C1 (configuration not stated)	-4.6	1.7	18.7*	-0.7	-3.9	-0.7
Cc1cccc(CSC(Nc2ccc(F)cc2)=C(C#N)C#N)c1	20.2	-12.7	2.7	-15.1	29.5*	6.4
NS(=O)(=O)c1ccc(NC2(C(=O)O)CCCC2)cc1	-0.7	5.7	-4.3	-0.4	4.4	0.4
CCN(c1ccccc1)S(=O)(=O)c1ccc(Cl)c(NC(=O)c2ccc(=O)[nH]n2)c1	-2.4	14.5	4.8	10.2	7.9	3.4
CCc1ccc(NC(=O)C(C)OC(=O)/C=C/c2ccc(O)c(OC)c2)cc1 (configuration not stated)	-4.0	-6.6	34.2*	-14.8	14.4	34.6*
O=S(=O)(Nc1ccc(N2CCOCC2)cc1)c1cc(Cl)ccc1Cl	-8.7	8.1	-1.4	18.1*	12.3	3.2
COc1cc(/C=C/C(=O)OC(C)C(=O)Nc2c(C)n(C)n(-c3ccccc3)c2=O)ccc1O (configuration not stated)	-7.0	5.7	-1.9	-1.9	6.4	3.8
CN(C)CCC=C1c2ccccc2C=Cc2ccccc21	98.1*	-25.4	-6.0	-17.9	98.7*	-0.1
CC(C)CSC1=NSC2=NC(=O)/C(=C\c3coc4ccccc4c3=O)C(=N)N12	60.2*	-31.6	143.2*	-23.4	68.1*	168.2*
COc1cccc(O)c1CN1CCCC(C(=O)c2cccc(C(F)(F)F)c2)C1 (configuration not stated)	26.7	-20.8	-5.5	-1.9	5.4	-8.9

Bioassay records deposited in PubChem by The Scripps Research Institute Molecular Screening Center.
